This is a sample that favours compounds with a hit; in the whole collection about 4.7% have one here.
FXN GAA850 act = FXN promoter activators, primary screen, cell-based, luciferase luminescence, HEK293 lucGAA850; AID 540364, 2011; 360,000 compounds, 0.56% hits; HEK293 lucGAA850 FXN promoter luciferase reporter, 24 h; percent of 10 µM SAHA response; activation, % at 6 µM;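 active = activation above the average of all compounds screened plus 3 SD, cutoff fixed separately per campaign, cut at about 7.5% in these data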
MC4R barr agon = MC4R agonists recruiting beta-arrestin, primary screen, cell-based, luminescence, agonist arm of biased-ligand search; 360,000 compounds, 0.98% hits; activation, % at 8.9 µM; Melanocortin receptor 4 (Homo sapiens), P32245; U2OS MC4R beta-arrestin complementation; percent of melanotan II response, DMSO zero; AID 540308, 2011;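 active = activation above a per-plate cutoff, the mean activation of sample wells on that plate plus 3 SD, cut at about 8% in these data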
AHR act = AHR activators, primary screen, cell-based, luminescence, luciferase reporter, human; Aryl hydrocarbon receptor (Homo sapiens), P35869; AHR-responsive luciferase reporter cells; activation, % at 5 µM; 320,000 compounds, 2.5% hits; AID 2796, 2010; in the data active = activation above about 47%
MC4R antag cAMP = MC4R antagonists of cAMP signaling, primary screen, cell-based, TR-FRET, antagonist arm of biased-ligand search; MC4R-expressing cells, MTII-stimulated cAMP, LANCE TR-FRET; AID 540295, 2011; Melanocortin receptor 4 (Homo sapiens), P32245; inhibition, % at 6.5 µM; 360,000 compounds, 0.48% hits;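 active = inhibition above its plate's cutoff, the mean of tested wells on that plate plus 3 SD, cut at about 29% in these data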
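system = U2OS cells with stable human MC4R expression | also added = Melanotan II challenge after compound preincubation | dosing = one concentration, 6.5 µM nominal | incubation = compound 30 min, challenge 1 h, detection 1 h | measured by = TR-FRET with Eu-cAMP and labeled anti-cAMP, 671 nm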
m5-HT2A agonist = mouse Htr2a agonists via beta-arrestin recruitment, primary screen, cell-based, luminescence | CHO-K1 mHTR2A beta-arrestin complementation; percent of 30 µM serotonin response | activation, % at 7.6 µM | 360,000 compounds, 0.66% hits;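 active = activation above a run cutoff, the mean activation of all tested compounds plus 3 SD, cut at about 14% in these data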
Target sequence (P35363 whole entry, looked up): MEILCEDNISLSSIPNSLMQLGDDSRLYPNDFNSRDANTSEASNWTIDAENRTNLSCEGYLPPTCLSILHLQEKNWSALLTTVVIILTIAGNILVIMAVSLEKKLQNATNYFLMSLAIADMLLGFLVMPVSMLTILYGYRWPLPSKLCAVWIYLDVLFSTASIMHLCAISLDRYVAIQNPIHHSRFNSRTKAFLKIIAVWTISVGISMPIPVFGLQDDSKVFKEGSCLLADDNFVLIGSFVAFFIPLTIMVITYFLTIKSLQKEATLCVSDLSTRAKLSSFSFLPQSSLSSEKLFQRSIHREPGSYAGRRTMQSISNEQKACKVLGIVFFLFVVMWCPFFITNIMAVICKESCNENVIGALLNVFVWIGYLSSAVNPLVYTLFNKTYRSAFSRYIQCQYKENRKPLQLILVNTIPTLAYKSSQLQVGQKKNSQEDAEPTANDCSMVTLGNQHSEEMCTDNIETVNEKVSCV
A number is an active result; 0 = inactive; - = no result shown.

SMILES	FXN GAA850 act	MC4R barr agon	AHR act	MC4R antag cAMP	m5-HT2A agonist
COc1ccc2c(c1)CC/C(=C/c1ccccn1)C2=O	0	0	0	0	0
Nc1cc(=O)[nH]c(SCC(=O)NC2CCCCCCC2)n1	0	0	0	0	0
COc1ccc(NC(=S)Nc2ccc3snnc3c2)cc1	0	0	67	0	0
COc1ccc(CN(C)C[C@@H]2OCc3cnnn3CCCC(=O)N([C@@H](C)CO)C[C@H]2C)cc1	0	0	-	0	0
Cn1c(-c2nnn(-c3ccc(F)cc3)n2)cc2ccccc21	-	-	69	-	-
Cc1c(/C=N/Nc2nc3ccccc3[nH]2)c2ccccc2n1C	0	0	108	0	0
CCC(=O)NC(=S)Nc1ccc(-c2nc3ccc(C)cc3s2)cc1	0	0	0	0	0
CC(C)S(=O)(=O)NC(=O)C1(C)CCN1C(=O)Cc1ccccc1 (centres undefined)	0	0	-	0	0
Cc1cccc(-c2cccc3nccn23)c1	0	0	-	0	0
Cc1cc(NC(=O)c2sc(Nc3ccc(F)cc3)nc2N)no1	0	0	56	0	0
Cc1ccc2oc(-c3ccccc3)nc2c1	0	0	0	0	0
COc1cc2[nH]c3c(N4CCN(c5ccc(Cl)cc5)CC4)ncnc3c2cc1OC	0	12	0	0	0
Cn1cccc1/C=N/NC(=O)c1cccs1	0	0	0	0	0
C[C@H](O)[C@@H]1CN2CCc3c([nH]c4ccccc34)[C@@H]2C[C@@H]1N(C)Cc1cc(Cl)cc(Cl)c1	0	0	-	0	0
COC(=O)c1oc2ccccc2c1NC(=O)CN1CCCC1	0	0	54.0	0	0
CN(C)CCC(=O)c1ccc2c(c1)OCO2	0	0	0	33	0
Brc1c(-c2ccccc2)nc2n1Cc1ccccc1-2	0	0	53.9	0	0
CCN(CC)Cc1c(NC(=O)c2ccccc2)sc(C)c1C	0	0	64.8	0	0
CC(=O)Nc1ccc(NC(=O)c2ccc(CN3CCc4ccccc4C3)cc2)cc1	0	0	0	0	0
CC(C(=O)N(C)Cc1cccc(F)c1)N1CCN(S(=O)(=O)c2ccc3c(c2)OCCCO3)CC1 (centres undefined)	0	0	-	0	0
CC(C)NC(=O)N(C)C[C@@H]1OCc2cn(nn2)CCCC(=O)N([C@H](C)CO)C[C@H]1C	0	0	-	0	0
CCOC(=O)CCCCCC(=O)Nc1ccc2c(c1)C(=O)N([C@@H](C)CO)C[C@@H](C)[C@H](CN(C)S(=O)(=O)c1cccs1)OCCCC[C@H](C)O2	0	0	-	0	0
CC1CCCC(NC(=O)c2ccc3c(c2)OCO3)C1C (centres undefined)	0	0	70	0	0
COc1ccc(-c2nc3ccc(Br)cn3c2Cc2ccccc2)cc1OC	-	-	-	-	0
O=C(Nc1nc2ccccc2[nH]1)c1ccccc1O	0	0	0	0	0
SMILES	FXN GAA850 act	MC4R barr agon	AHR act	MC4R antag cAMP	m5-HT2A agonist
Cc1ccc(CNC(=O)C2c3ccccc3C(=O)N3CCc4ccccc4C23)o1 (centres undefined)	0	0	115	0	0
Cc1ccc(-c2cn3cccc(C)c3n2)cc1	0	0	-	0	0
CCN(CC)S(=O)(=O)c1ccc(C2=NOC3(C2)N(C)c2ccccc2C3(C)C)cc1 (centres undefined)	0	0	0	0	0
Cc1nn(-c2ccc(C(=O)O)cc2)c(=O)c2ccccc12	0	0	0	0	0
O=C1Cc2ccccc2C(=O)N1OCc1ccc(Cl)cc1	0	0	66	0	0
COc1ccc2nc(NC(=O)Nc3ccccc3)sc2c1	0	0	0	0	0
O=C(COc1ccc(Cl)cc1)Nc1nnc(-c2ccc3c(c2)CCCC3)o1	0	0	0	0	0
CN1c2ccccc2Sc2cc(N)ccc21	0	0	62	0	0
CCc1ccc(NC(=O)c2noc3c2CCc2ccccc2-3)cc1	0	0	0	0	0
CSc1nc2[nH]c3c(c2c2nncn12)CC(C)(C)OC3	0	0	0	0	0
O=C(N/N=C/c1ccc2c(c1)OCO2)c1cccnc1	0	0	55	0	0
COc1ccc(CCNC(=O)c2sc3cc(C)ccc3c2Cl)cc1	0	9.4	0	0	0

Screening results: PubChem, The Scripps Research Institute Molecular Screening Center
